Holding throughout (assay type): functional, organism-based
Test [1] deals with Mycolicibacterium smegmatis. The test is described as follows: 100% inhibition of growth of clofazimine resistant Mycobacterium smegmatis 607 strain in vitro. Put shortly: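 Strain: 20× step-up clofazimine-resistant mutant of M. smegmatis ATCC607. 10^5 viable cells inoculated into modified Kirchner's medium with 0.5% Tween 80. Drugs were added in DMSO (2% final in all tubes). Roller tubes were incubated at 37 °C for 72 h. Growth was read as optical transmission in a spectrophotometer.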

In test [2] the test system is Mycolicibacterium smegmatis. Description: Concentration for 100% inhibition of growth of dapsone sensitive Mycobacterium smegmatis 607 strain in vitro. Put shortly: (§1)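 M. smegmatis ATCC607-derived strains (one of three used, including a dapsone-sensitive one) were grown in modified Kirchner's medium with 0.5% Tween 80, inoculated with 10^5 viable cells. Drugs were added in DMSO (2% final). Roller tubes were incubated at 37 °C for 72 h. Growth was read as spectrophotometric transmission.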

Test [3] concerns Mycolicibacterium smegmatis. The test is described as follows: 100% inhibition of growth of rifampicin resistant Mycobacterium smegmatis 607 strain in vitro. The method, boiled down:
as §1

In the case of `CC(C)CC/N=c1\cc2n(-c3ccccc3)c3ccccc3nc-2cc1Nc1ccccc1`, the Concentration in test [1] was 20 µg/mL; in test [2], 2 µg/mL; in test [3], 2 µg/mL.
As for `CCN(CC)CC/N=c1\cc2n(-c3ccc(C)cc3)c3ccccc3nc-2cc1Nc1ccc(C)cc1`, the results for the Concentration in test [1], in test [2] and in test [3] were 3 µg/mL, 0.5 µg/mL and 0.5 µg/mL, respectively.
Consider `CC1(C)CC(/N=c2\cc3n(-c4ccc(Cl)cc4)c4ccccc4nc-3cc2Nc2ccc(Cl)cc2)CC(C)(C)N1`, for which the Concentration is 2 µg/mL in test [1], 0.2 µg/mL in test [2] and 0.5 µg/mL in test [3].
As for `Clc1ccc(Nc2cc3nc4ccccc4n(-c4ccc(Cl)cc4)c-3c/c2=N\CCN2CCCCC2)cc1`, the Concentration in test [1] was found to be 10 µg/mL; in test [2], 0.4 µg/mL; in test [3], 0.5 µg/mL.
Taken in the same sequence, the figures for `c1ccc(Nc2cc3nc4ccccc4n(-c4ccccc4)c-3c/c2=N\CCN2CCNCC2)cc1` were 1 µg/mL, 0.4 µg/mL and 0.4 µg/mL.
Taken in the same sequence, the figures for `CC(C)C/N=c1\cc2n(-c3ccc(Cl)cc3)c3ccccc3nc-2cc1Nc1ccc(Cl)cc1` were 100 µg/mL, 4 µg/mL and 4 µg/mL.
Regarding `CCCC/N=c1\cc2n(-c3ccccc3)c3ccccc3nc-2cc1Nc1ccccc1`, the Concentration in test [1] came out at 20 µg/mL; in test [2] it was 3 µg/mL; in test [3], 3 µg/mL.
With `CC(C)C(C)/N=c1\cc2n(-c3ccc(Cl)cc3)c3ccccc3nc-2cc1Nc1ccc(Cl)cc1` (configuration not stated), the Concentration came to 30 µg/mL in test [1], 3 µg/mL in test [2] and 4 µg/mL in test [3].
The matching figures for `CCN(CC)CC/N=c1\cc2n(-c3ccccc3)c3ccccc3nc-2cc1Nc1ccccc1`: 6 µg/mL, 0.6 µg/mL and 0.8 µg/mL.
The matching figures for `Clc1ccc2c(c1)nc1cc(Nc3ccccc3)/c(=N/CCN3CCOCC3)cc-1n2-c1ccccc1`: 50 µg/mL, 1 µg/mL and 1.5 µg/mL.
The matching figures for `CC(C/N=c1\cc2n(-c3ccccc3)c3ccccc3nc-2cc1Nc1ccccc1)N(C)C` (configuration not stated): 4 µg/mL, 0.8 µg/mL and 1 µg/mL.
`c1ccc(Nc2cc3nc4ccccc4n(-c4ccccc4)c-3c/c2=N\CCCN2CCCCC2)cc1`: the Concentration came to 1 µg/mL in test [1], 0.3 µg/mL in test [2] and 0.3 µg/mL in test [3].
`OCCCN1CCN(CCC/N=c2\cc3n(-c4ccc(Cl)cc4)c4ccccc4nc-3cc2Nc2ccc(Cl)cc2)CC1`: the Concentration in test [1] came out at 2 µg/mL; in test [2], 0.6 µg/mL; in test [3] it was 0.5 µg/mL.
For `CC(CN(C)C)/N=c1\cc2n(-c3ccc(Cl)cc3)c3ccccc3nc-2cc1Nc1ccc(Cl)cc1` (configuration not stated), the results for the Concentration in test [1], in test [2] and in test [3] were 16 µg/mL, 0.8 µg/mL and 1.2 µg/mL, respectively.
Taken in the same sequence, the figures for `O=C1CCCN1CCC/N=c1\cc2n(-c3ccc(Cl)cc3)c3ccccc3nc-2cc1Nc1ccc(Cl)cc1` were 20 µg/mL, 2 µg/mL and 2 µg/mL.
Taken in the same sequence, the figures for `Cc1ccc(Nc2cc3nc4ccccc4n(-c4ccc(C)cc4)c-3c/c2=N\CC(C)C)cc1` were 100 µg/mL, 2 µg/mL and 3 µg/mL.
Taken in the same sequence, the figures for `Clc1ccc(Nc2cc3nc4ccccc4n(-c4ccc(Cl)cc4)c-3c/c2=N\CCCN2CCOCC2)cc1` were 12 µg/mL, 0.5 µg/mL and 0.4 µg/mL.
For `Cc1ccc(Nc2cc3nc4ccccc4n(-c4ccc(C)cc4)c-3c/c2=N\CCCNC2CCCCC2)cc1`, the Concentration in test [1] worked out at 0.5 µg/mL; in test [2] it was 0.2 µg/mL; in test [3], 0.2 µg/mL.
On to `Clc1ccc(Nc2cc3nc4ccccc4n(-c4ccc(Cl)cc4)c-3c/c2=N\CC2CCNCC2)cc1`, for which the Concentration in test [1] is 0.6 µg/mL; in test [2], 0.2 µg/mL; in test [3] it was 0.2 µg/mL.

The record behind these values is ChEMBL document CHEMBL1124233, “Clofazimine analogues active against a clofazimine-resistant organism” (J Med Chem, 1988).
